# TRPC6 act – activators of mouse TRPC6 channel | Q61143 | HEK293-TRPC6 membrane potential dye fluorescence; stronger effect = higher value | B-score at 10 µM | 310,000 tested, 0.13% active | AID 2550;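 active = B-score of the integrated fluorescence ratio above library mean plus 3 SD, and starting fluorescence ratio within library mean plus 5 SD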;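 also: higher score means more depolarization so channel activation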
# Target sequence (Q61143 whole entry, looked up): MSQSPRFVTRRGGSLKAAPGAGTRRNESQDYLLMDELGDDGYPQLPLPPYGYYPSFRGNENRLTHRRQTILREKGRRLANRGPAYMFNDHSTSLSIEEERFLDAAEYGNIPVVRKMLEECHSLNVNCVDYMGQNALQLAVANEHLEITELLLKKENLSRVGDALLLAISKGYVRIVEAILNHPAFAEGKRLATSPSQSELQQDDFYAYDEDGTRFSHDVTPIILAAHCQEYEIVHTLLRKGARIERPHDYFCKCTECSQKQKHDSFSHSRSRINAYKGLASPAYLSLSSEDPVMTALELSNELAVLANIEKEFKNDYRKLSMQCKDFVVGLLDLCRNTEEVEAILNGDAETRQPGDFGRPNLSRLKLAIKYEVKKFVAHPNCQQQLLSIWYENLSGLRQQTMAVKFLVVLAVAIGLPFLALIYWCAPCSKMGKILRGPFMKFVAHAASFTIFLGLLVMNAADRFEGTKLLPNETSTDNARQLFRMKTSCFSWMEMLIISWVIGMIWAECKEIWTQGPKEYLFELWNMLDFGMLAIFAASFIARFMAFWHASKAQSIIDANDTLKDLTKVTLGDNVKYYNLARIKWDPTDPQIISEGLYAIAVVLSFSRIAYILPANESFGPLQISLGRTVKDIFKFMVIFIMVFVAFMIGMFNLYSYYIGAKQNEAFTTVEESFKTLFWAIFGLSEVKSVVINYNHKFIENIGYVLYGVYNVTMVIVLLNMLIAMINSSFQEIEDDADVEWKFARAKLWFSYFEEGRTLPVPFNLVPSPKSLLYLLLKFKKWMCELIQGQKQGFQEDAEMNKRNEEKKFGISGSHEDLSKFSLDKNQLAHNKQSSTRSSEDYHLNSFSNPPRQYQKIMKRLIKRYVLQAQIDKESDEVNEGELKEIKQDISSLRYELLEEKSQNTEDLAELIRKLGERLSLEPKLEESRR
# TRPC4 potent – allosteric potentiators of mouse TRPC4 channel | AID 2227 | Q9QUQ5 | B-score at 10 µM | 310,000 tested, 0.42% active | HEK293 TRPC4beta/mu-opioid, DAMGO EC20, Fluo-4 Ca2+ flux; stronger effect = higher value;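 active = B-score of calcium response area above 5 SD of library B-scores, with initial fluorescence ratio within 5 SD of library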;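 also: B-score of integrated fluorescence ratio over time as area under calcium response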
# TRPC4 act – activators of mouse TRPC4 channel; B-score at 10 µM; HEK293 TRPC4beta/mu-opioid, Fluo4 calcium fluorescence; stronger effect = higher value; Q9QUQ5; AID 2237; 310,000 tested, 0.49% active;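 active = B-score above 5 SD of library B-scores, and initial fluorescence ratio not above library mean plus 5 SD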;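 also: positive B-score marks a calcium rise read as TRPC4 activation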
#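 Technique: kinetic Fluo4 calcium fluorescence; Test system: TRPC4beta and mu-opioid receptor HEK293 stable cells; Measure: B-scored integrated calcium fluorescence ratio; Benchmarks: low control buffer alone, high control maximal DAMGO; Schedule: 45 min room-temperature Fluo4 loading, 110 s read.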
# Platelet DG rel – modulates dense granule release in human platelets; human platelet-rich plasma, SFLLRN dense granule ATP release, luminescence; inhibition, %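 (compounds screened at 7.5 µM in platelet-rich plasma)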; 300,000 tested, 0.22% active; AID 1663;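 active = mean replicate score, as percent of positive control, at or above 50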
# TRPC4 inh – blocks the mouse TRPC4 cation channel; 300,000 tested, 0.39% active; Q9QUQ5; HEK293 TRPC4beta/mu-opioid, DAMGO-evoked Fluo4 calcium flux; stronger effect = lower value; B-score at 10 µM;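 active = B-score over 3 SD under the library average, no early fluorescence shift, positive overall ratio signal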
#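 Assay system – HEK293 line stably carrying TRPC4beta and mu-opioid receptor · Doses – single dose · Detection – Fluo4 calcium-dye fluorescence, kinetic read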
# TRPC6 inhibitor – inhibitors of mouse TRPC6 channel. Q61143. HEK293-TRPC6, membrane potential dye, ACh-evoked depolarization; stronger effect = lower value. B-score at 10 µM. 310,000 tested, 1.1% active. AID 2553;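 active = B-score under library mean minus 3 SD, initial fluorescence not abnormally high, positive integrated signal ratio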;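 also: B-score derived from integrated fluorescence ratio over the kinetic read; more negative B-score means stronger inhibition of depolarization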
# * = called active by the depositor; i = inactive; . = not tested or not shown. Sampled rows, rich in hits. Any-hit rate of the full collection: about 2.5%.
SMILES,TRPC6 act,TRPC4 potent,TRPC4 act,Platelet DG rel,TRPC4 inh,TRPC6 inhibitor
CNCC(O)Cn1c2c(c3ccccc31)CCCC2 (configuration not stated),i,i,i,-1,i,i
COc1ccc(/C=C2/SC(=S)N(Cc3ccccc3)C2=O)cc1O,i,i,i,-4,i,i
COc1cc(N/N=C/c2ccc(N(C)C)cc2)ncn1,i,i,i,57*,i,i
CN(C)c1ccc(/C=N/Nc2cccc(C(=O)O)c2)cc1,i,i,i,12,i,i
CCc1cc(=O)oc2c(CNCc3ccccc3F)c(O)c(Cl)cc12,i,17*,i,-8,i,i
CCN1CCN(C(=O)C2c3cc(OC)c(OC)cc3C(=O)N(C)C2c2ccc(SC)cc2)CC1 (configuration not stated),i,i,67*,0,i,i
CCCCn1c(NC(=O)c2ccccc2)nc2ccccc21,i,52*,i,-1,-6*,i
COC(=O)c1ccccc1N=Nc1c(N)[nH][nH]c1=O,i,82*,47*,-1,i,i
Cc1ccc(C(C(=O)NC(C)(C)C)N(Cc2ccco2)C(=O)CCC(=O)Nc2ccccn2)cc1 (configuration not stated),i,i,i,-4,i,i
O=C(Nc1ccc(S(=O)(=O)Nc2ncccn2)cc1)C1=NN(c2ccccc2)C(=O)CC1,i,i,i,0,i,i
CCOC(=O)C1(CCOc2ccccc2)CCN(Cc2cccc(OC)c2OC)CC1,i,i,74*,-17,i,i
COc1ccc(OS(=O)(=O)c2c(C)noc2C)cc1,i,i,i,21,i,i
CCN(CC)CCNc1nc(SC)nc2sc3c(c12)CCN(C)C3,i,i,i,4,i,i
CCC(C)N(C(=O)Cn1nnc2ccccc21)C(C(=O)Nc1ccc(F)cc1)c1cccc(OC)c1 (configuration not stated),14*,i,i,-5,i,i
COc1cc(C(C)=O)ccc1OCC(O)CN1CCN(c2ccc(C)c(C)c2)CC1 (configuration not stated),i,i,i,0,i,i
CCc1ccc2[nH]c(C(=O)Nc3ccc(Br)c(C)n3)cc2c1,i,i,i,-3,i,i
COC(=O)c1[nH]c2ccc(C)cc2c1NC(=O)C(C)N1CCN(C2CCCCC2)CC1 (configuration not stated),i,i,i,3,i,i
CC(C)(Oc1ccc(Cl)cc1)C(=O)NCC(c1cccs1)N1CCOCC1 (configuration not stated),i,i,i,-21,i,i
O=C(Nc1nc2ccccc2s1)C1CCN(S(=O)(=O)c2cc([N+](=O)[O-])ccc2Cl)CC1,i,i,i,1,i,i
CC(=O)c1ccccc1NC(=O)CSc1nnc(Cc2csc(C)n2)o1,i,i,i,-2,i,i
CN(CC(=O)NC1CC1)S(=O)(=O)c1cc(Cl)ccc1Cl,i,i,i,1,i,i
Cc1ccnc(NC(=O)CNC(=O)c2ccc(Br)o2)c1,i,i,i,2,i,i
COc1ccc(C(CNC(=O)c2cccc(S(=O)(=O)NCc3ccccc3)c2)N(C)C)cc1 (configuration not stated),i,i,159*,-6,i,i
CCOC(=O)N1CCC(NC(=O)CS(=O)Cc2nc(-c3ccccc3C)oc2C)CC1 (configuration not stated),i,13*,i,10,i,i
CCOC(=O)N1CCN(C(=O)c2cn(C)c3ccc(S(=O)(=O)N4CCOCC4)cc3c2=O)CC1,i,i,i,5,i,i
SMILES,TRPC6 act,TRPC4 potent,TRPC4 act,Platelet DG rel,TRPC4 inh,TRPC6 inhibitor
Cc1ccc(Cl)cc1NC(=O)C1CCCN1S(=O)(=O)c1ccc(-c2ccc(=O)[nH]n2)s1 (configuration not stated),i,i,i,2,i,i
CCCCN(CC)CCNC(=O)c1cc2c(=O)[nH]c3ccccc3c2s1,i,i,48*,-3,i,i
CC1CN(CCOCCOc2ccccc2-c2ccccc2)CC(C)O1 (configuration not stated),i,i,63*,8,i,i
CN(Cc1ccccc1)C(=O)c1cn(C)c2ccc(S(=O)(=O)N3CCCC3)cc2c1=O,i,12*,i,8,i,i
CCCCCN1C2=NCCN2c2ccccc21,i,i,i,3,-6*,i
CC(=O)c1cccc(OCC(O)CNCCc2ccc(Cl)cc2)c1 (configuration not stated),i,10*,i,-1,i,i
CCOC(=O)C1(Cc2ccc(Cl)cc2)CCN(Cc2cn(CC)nc2C)CC1,i,i,68*,-3,-6*,i
COC(=O)c1ccccc1NC(=O)Nc1ccc2c(c1)OCO2,i,i,i,74*,i,i
Cc1cc2ncn(C(=O)c3c(-c4ccccc4Cl)noc3C)c2cc1C,i,i,i,3,i,i
CCOC(=O)C1(CCOc2ccccc2)CCN(Cc2ccc(OC)cc2)CC1,i,i,94*,2,i,i
CC1(C)CC(=O)c2cc(C(=O)NCc3ccco3)c(=O)n(-c3ccc(Cl)cc3)c2C1,i,i,121*,-2,i,i
Cc1nnc(NC(=O)CSc2cn(CCNC(=O)c3ccccc3)c3ccccc23)s1,i,i,i,58*,i,i
COc1cc2c(cc1OC)C(c1ccc(-c3ccc(Cl)cc3Cl)o1)=NCC2,i,i,i,-1,i,i
CN(C)CCCn1c(=O)n(Cc2ccco2)c(=O)c2c3c(sc21)CCCCC3,i,i,i,-12,i,i
CCOC(=O)CC(NS(=O)(=O)c1ccc2[nH]c(=O)sc2c1)c1ccc(C)cc1 (configuration not stated),i,i,i,8,i,i
Cc1cccc(N(CC(=O)NCc2ccc(F)cc2)C(=O)c2csnn2)c1C,i,i,i,-3,i,i
O=C(OCC(=O)N1CCOCC1)c1cccc(S(=O)(=O)N2CCCc3ccccc32)c1,i,15*,i,20,i,i
CC(=O)C(C(C)=O)c1cc(NS(=O)(=O)c2ccccc2)ccc1NS(=O)(=O)c1ccccc1,i,i,47*,-3,i,i
CCCCSc1nc2sc3c(c2c(=O)n1-c1ccccc1)CCN(C)C3,i,i,i,3,i,i
COc1cc(C(=O)Nc2ccc(C)c(S(=O)(=O)N(C)C)c2)ccc1OCC(=O)N1CCOCC1,i,i,i,-5,i,i
Cc1cc(NCCO)c2ccccc2n1,i,i,i,0,i,i
